Assay [1] relates to JC polyomavirus. The assay is described as follows: Antiviral activity against JC polyomavirus Mad1-SVEdelta infected in SVG-A cells assessed as viral infectivity level pre-incubated for 0.5 hrs with 25 uM compound before viral infection for 72 hrs by flow cytometry relative to DMSO control. The assay is classed as functional.
In assay [2] the test system is JC polyomavirus. The assay is described as follows: Inhibition of retrograde transport of JC polyomavirus Mad1-SVEdelta infected in SVG-A cells assessed as reduction in co-localization of viral capsid protein VP1 and ER protein PDI pre-incubated for 0.5 hrs with compound before viral infection for 1 hr followed by incubation with compound at 0.1 mM for 8 hrs by proximity ligation assay. The assay is classed as functional, cell-based. The procedure, abridged:
(§1)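 SVG-A cells in MEM with 10% FBS were pretreated 0.5 h, then given JCPyV Mad1-SVEΔ at MOI 100 for 1 h at 37°C. After washing, compound (0.05 or 0.1 mM) or vehicle was re-added for 8 h at 37°C. Cells were fixed (4% PFA), permeabilised (0.5% Triton, 0.5 h) and blocked (5% donkey serum), then stained overnight at 4°C with rabbit anti-VP1 (1:1,000) plus mouse anti-PDI (1:100). Read-out: proximity ligation, confocal maximal z-projections.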

Assay [3] deals with Human papillomavirus type 16. The assay is described as follows: Inhibition of retrograde transport of HPV16 pseudovirus expressing HcRed reporter infected in SVG-A cells assessed as reduction in co-localization of viral capsid protein L1 and golgi protein TGN46 pre-incubated for 0.5 hrs with compound before viral infection for 1 hr followed by incubation with compound at 0.1 mM for 16 hrs by proximity ligation assay. The assay is classed as functional, organism-based. The settings on record: Human papillomavirus 16.

Assay [4] deals with JC polyomavirus. The assay is described as follows: Antiviral activity against JC polyomavirus Mad1-SVEdelta infected in SVG-A cells assessed as reduction in viral infectivity pre-incubated for 0.5 hrs with compound before viral infection for 72 hrs by flow cytometry. The assay is classed as functional, cell-based. A digest of the protocol: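 JCPyV infection of SVG-A cells (1 × 10^5 per well, seeded overnight at 37°C) after 0.5 h pretreatment with compound from 1:2 serial dilutions of a 2500x DMSO stock, final DMSO 0.04%. Virus at MOI 0.25 with compound present for 72 h. Cells fixed in 4% PFA and permeabilized in 1% Triton X-100. Stained with Alexa Fluor-labeled anti-VP1 antibody, infected cells scored by flow cytometry. IC50 from three independent experiments.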

For assay [5], the system named is Human papillomavirus type 16. The assay is described as follows: Antiviral activity against HPV16 pseudovirus expressing HcRed reporter infected in HeLa-M cells assessed as reduction in viral infectivity pre-incubated for 0.5 hrs with compound before viral infection for 72 hrs by flow cytometry. The assay is classed as functional, organism-based. The settings on record: Human papillomavirus 16, HeLaM. The procedure, abridged:
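HeLa M cells in DMEM with 10% FBS and 10 mM Hepes pH 7.5, pretreated with compound from 1:2 serial dilutions of a 2500x DMSO stock, final DMSO 0.04%. Challenged with HcRed-reporter HPV16 pseudovirus. Cells fixed in 4% PFA and HcRed-positive cells scored by flow cytometry. IC50 from three independent experiments.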

For assay [6], the system named is Human papillomavirus type 16. The assay is described as follows: Inhibition of retrograde transport of HPV16 pseudovirus expressing HcRed reporter infected in SVG-A cells assessed as reduction in co-localization of viral capsid protein L1 and golgi protein TGN46 pre-incubated for 0.5 hrs with compound before viral infection for 1 hr followed by incubation with compound at 0.05 mM for 16 hrs by proximity ligation assay. The assay is classed as functional, organism-based. The settings on record: Human papillomavirus 16.

The subject of assay [7] is JC polyomavirus. The assay is described as follows: Potency index, ratio of IC50 for Retro-2(cycl) to IC50 for test compound against JC polyomavirus Mad1-SVEdelta infected in SVG-A cells assessed as reduction in viral infectivity pre-incubated for 0.5 hrs with compound before viral infection for 72 hrs by flow cytometry. In kind it is functional.
For assay [8], the system named is JC polyomavirus. In words: Inhibition of retrograde transport of JC polyomavirus Mad1-SVEdelta infected in SVG-A cells assessed as reduction in co-localization of viral capsid protein VP1 and ER protein PDI pre-incubated for 0.5 hrs with compound before viral infection for 1 hr followed by incubation with compound at 0.05 mM for 8 hrs by proximity ligation assay. In kind it is functional, cell-based. The procedure, abridged:
as §1

Molecules are shown by their SMILES. The source made the active and inactive calls. No cut-off for these calls is given here.

Consider `CCCCNc1ccc2c(c1)C(=O)N(Cc1ccc(F)cc1)C(c1ccc(CC)s1)N2` (configuration not stated), for which the Activity in the assay with JC polyomavirus [1] came to 71%. On to `CCc1ccc(-c2nc3ccccc3c(=O)n2Cc2ccc(F)cc2)s1`, for which the Activity in the assay on JC polyomavirus [1] is listed as 63.3%. On to `CCc1ccc(C2N(Cc3ccc(F)cc3)C(=O)c3ccccc3N2C)s1` (configuration not stated), for which, in the assay on JC polyomavirus [1], the Activity was 60%. The same measure, in the same setting: to `CCc1ccc(C2Nc3ccccc3C(=O)N2[C@@H](C)c2ccccc2)s1` (mixture of isomers) belongs 32.4%; to `CCc1ccc(C2Nc3ccccc3C(=O)N2[C@H](C)c2ccccc2)s1` (mixture of isomers), 52.7%.

For `Cc1ccc(C2Nc3ccccc3C(=O)N2c2ccccc2)s1` (racemic), the inhibition entry (in the assay on JC polyomavirus [2]; in assay [3]) was “Active” in each case. The Activity in the assay with JC polyomavirus [1] stood at 57.5%. Also, the half-inhibitory concentration (IC50) amounted to 54 µM in the assay on JC polyomavirus [4] and 160 µM in assay [5]. For `O=C1c2ccccc2NC(c2cccs2)N1c1ccccc1` (racemic), the Activity with JC polyomavirus [1] was 81.1%. The same measure, in the same setting: to `Cc1ccsc1C1Nc2ccccc2C(=O)N1c1ccccc1` (racemic) belongs 76.4%; to `Cc1csc(C2Nc3ccccc3C(=O)N2c2ccccc2)c1` (racemic), 55.6%; to `CCc1ccc(C2Nc3ccccc3C(=O)N2c2ccccc2)s1` (racemic), 47.8%. Take `O=C1c2ccccc2NC(c2ccc[nH]2)N1c1ccccc1` (racemic): the Activity in the assay on JC polyomavirus [1] is 92.4%.

Consider `O=C1c2ccccc2NC(c2ccco2)N1c1ccccc1` (racemic), for which the Activity with JC polyomavirus [1] came out at 69.9%.

On to `Cc1ccc(C2Nc3ccccc3C(=O)N2c2ccccc2)o1` (racemic), for which the Activity with JC polyomavirus [1] was found to be 64.4%. On to `O=C1c2ccccc2NC(c2cc3ccccc3s2)N1c1ccccc1` (racemic), for which the Activity with JC polyomavirus [1] stood at 95.3%. For `CCc1ccc(C2NC(=O)c3ccccc3N2)s1` (racemic), the Activity with JC polyomavirus [1] was 41.4%.

As to `CCCN1C(=O)c2ccccc2NC1c1ccc(CC)s1` (racemic), the Activity with JC polyomavirus [1] is on record as 76.4%. Regarding `CCc1ccc(C2Nc3ccccc3C(=O)N2C(C)C)s1` (racemic), the Activity in the assay with JC polyomavirus [1] came to 69.9%. On to `CCCCN1C(=O)c2ccccc2NC1c1ccc(CC)s1` (racemic), for which, in the assay on JC polyomavirus [1], the Activity came to 42.4%.

As to `CCc1ccc(C2Nc3ccccc3C(=O)N2C2CCCCC2)s1` (racemic), the Activity in the assay with JC polyomavirus [1] is reported as 45.7%. For the molecule `CCc1ccc(C2Nc3ccccc3C(=O)N2Cc2ccccc2)s1` (racemic), the Activity in the assay with JC polyomavirus [1] is 13.3%. Take `CCc1ccc(C2Nc3ccccc3C(=O)N2CCc2ccccc2)s1` (racemic): in the assay on JC polyomavirus [1], the Activity worked out at 50.4%. Take `CCc1ccc(C2Nc3ccccc3C(=O)N2Cc2cccc3ccccc23)s1` (racemic): the Activity in the assay with JC polyomavirus [1] is 14.5%. Consider `CCc1ccc(C2Nc3ccccc3C(=O)N2Cc2ccc(OC)cc2)s1` (racemic), for which the Activity in the assay with JC polyomavirus [1] turned out to be 21.2%. Still for that read-out and setting: the same measure for `CCc1ccc(C2Nc3ccccc3C(=O)N2Cc2cccc(OC)c2)s1` (racemic): 27.5%. With `CCc1ccc(C2Nc3ccccc3C(=O)N2Cc2ccccc2OC)s1` (racemic), the Activity in the assay on JC polyomavirus [1] was found to be 13.7%. As to `CCc1ccc(C2Nc3ccccc3C(=O)N2Cc2ccc(OC)cc2OC)s1` (racemic), the Activity in the assay on JC polyomavirus [1] worked out at 16.4%. Consider `CCc1ccc(C2Nc3ccccc3C(=O)N2Cc2ccc(F)cc2)s1` (racemic), for which, in the assay with JC polyomavirus [1], the Activity is 7.62%.

As to `CCc1ccc(C2Nc3ccccc3C(=O)N2Cc2cccc(F)c2)s1` (racemic), the Activity in the assay on JC polyomavirus [1] stood at 14%. For the molecule `CCc1ccc(C2Nc3ccccc3C(=O)N2Cc2ccc([N+](=O)[O-])cc2)s1` (racemic), the Activity in the assay on JC polyomavirus [1] is 30.6%.

For `CCc1ccc(C2Nc3ccccc3C(=O)N2Cc2cccc([N+](=O)[O-])c2)s1` (racemic), the Activity in the assay with JC polyomavirus [1] amounted to 44.5%.

Consider `CCc1ccc(C2Nc3cccc(C)c3C(=O)N2Cc2ccc(F)cc2)s1` (racemic), for which the Activity in the assay with JC polyomavirus [1] was determined as 10.2%. As for `CCc1ccc(C2Nc3ccc(C)cc3C(=O)N2Cc2ccc(F)cc2)s1` (racemic), in the assay with JC polyomavirus [1], the Activity is reported as 8.34%. As for `CCc1ccc(C2Nc3cc(C)ccc3C(=O)N2Cc2ccc(F)cc2)s1` (racemic), the Activity in the assay on JC polyomavirus [1] is on record as 67.1%. With `CCc1ccc(C2Nc3c(C)cccc3C(=O)N2Cc2ccc(F)cc2)s1` (racemic), the Activity in the assay on JC polyomavirus [1] was found to be 44.5%. Take `CCc1ccc(C2Nc3ccc(Cl)cc3C(=O)N2Cc2ccc(F)cc2)s1` (racemic): the Activity in the assay on JC polyomavirus [1] stood at 13.7%. The same measure, in the same setting: the same measure for `CCc1ccc(C2Nc3cc(Cl)ccc3C(=O)N2Cc2ccc(F)cc2)s1` (racemic): 21.3%. As for `CCc1ccc(C2Nc3ccc(F)cc3C(=O)N2Cc2ccc(F)cc2)s1` (racemic), the inhibition entry (in assay [6]; with JC polyomavirus [8]) was “Active” throughout. Further, in the assay on JC polyomavirus [7], the “Ratio IC50” value is given as 6.7. The Activity in the assay with JC polyomavirus [1] was 4.45%. In addition, the values for the half-inhibitory concentration (IC50) (with JC polyomavirus [4]; in assay [5]) were 8.1 µM and 24 µM, respectively.

`CCc1ccc(C2Nc3cc(F)ccc3C(=O)N2Cc2ccc(F)cc2)s1` (racemic): the Activity in the assay with JC polyomavirus [1] amounted to 8.82%.

Values taken from ChEMBL document CHEMBL3351579, “Structural optimization of a retrograde trafficking inhibitor that protects cells from infections by human polyoma- and papillomaviruses” (Bioorg Med Chem, 2014).
